Source: ChEMBL document CHEMBL4033636, “Identification of selective inhibitors of sphingosine kinases 1 and 2 through a structure-activity relationship study of 4-epi-jaspine B” (Bioorg Med Chem, 2017)

Assays:
Sphingosine kinase 1 [1] = molecular target: T1, Sphingosine kinase 1 (Homo sapiens, UniProt Q9NYA1); assay: Inhibition of recombinant human SphK1 using NBD-sphingosine as substrate after 2 hrs in presence of ATP by HPLC method
Sphingosine kinase 2 [2] = molecular target: T2, Sphingosine kinase 2 (Homo sapiens, UniProt Q9NRA0); assay: Inhibition of recombinant human SphK2 using NBD-sphingosine as substrate after 2 hrs in presence of ATP by HPLC method
T2 sequence (Q9NRA0 whole entry): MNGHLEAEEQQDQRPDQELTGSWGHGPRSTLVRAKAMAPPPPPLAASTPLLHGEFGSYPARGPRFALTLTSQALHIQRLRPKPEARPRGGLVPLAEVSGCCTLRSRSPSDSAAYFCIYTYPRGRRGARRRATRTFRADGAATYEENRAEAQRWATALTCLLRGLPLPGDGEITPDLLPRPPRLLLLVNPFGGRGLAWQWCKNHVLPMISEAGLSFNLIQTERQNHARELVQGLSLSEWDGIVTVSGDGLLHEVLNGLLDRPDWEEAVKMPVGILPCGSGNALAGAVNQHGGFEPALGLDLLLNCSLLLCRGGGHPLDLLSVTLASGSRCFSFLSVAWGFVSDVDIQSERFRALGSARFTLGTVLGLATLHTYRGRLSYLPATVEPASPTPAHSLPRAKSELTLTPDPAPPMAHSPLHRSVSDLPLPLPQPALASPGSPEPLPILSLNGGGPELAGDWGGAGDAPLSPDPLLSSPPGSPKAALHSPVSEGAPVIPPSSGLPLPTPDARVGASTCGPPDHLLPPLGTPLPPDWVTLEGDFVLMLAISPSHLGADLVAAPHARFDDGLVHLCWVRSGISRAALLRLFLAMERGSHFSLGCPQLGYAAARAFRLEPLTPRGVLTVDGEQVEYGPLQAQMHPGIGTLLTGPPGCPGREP

Sphingosine kinase 2 [3] = molecular target: T2, Sphingosine kinase 2; assay: Inhibition of recombinant N-terminal GST-tagged human SphK2 (1 to 618 residues) expressed in baculovirus expression system using sphingosine as substrate after 1 hr in presence of ATP by off-chip mobility shift assay
Procedure, shortened: (§1)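 GST-fusion kinases purified on glutathione sepharose. Compounds in DMSO diluted fourfold into 20 mM HEPES pH 7.5, 0.01% Triton X-100, 2 mM DTT. Reaction: 1 µM sphingosine, 5 mM MgCl2, ATP 25 µM (SphK1) or 600 µM (SphK2), room temperature 1 h, n = 2. Read-out: P/(P+S) from electrophoretic peak heights. […] IC50 fitted.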

Sphingosine kinase 1 [4] = molecular target: T1, Sphingosine kinase 1; assay: Inhibition of recombinant N-terminal GST-tagged human SphK1 (1 to 384 residues) expressed in baculovirus expression system using sphingosine as substrate after 1 hr in presence of ATP by off-chip mobility shift assay; procedure, shortened: as §1
Sphingosine kinase 2 [5] = molecular target: T2, Sphingosine kinase 2; assay: Inhibition of human SphK2 using sphingosine as substrate after 15 to 20 mins in presence of [gamma-32P]ATP by Cerenkov counting method
Sphingosine kinase 1 [6] = molecular target: T1, Sphingosine kinase 1; assay: Inhibition of human SphK1 using sphingosine as substrate after 15 to 20 mins in presence of [gamma-32P]ATP by Cerenkov counting method
Sphingosine kinase 1 [7] = molecular target: T1, Sphingosine kinase 1; assay: Inhibition of human SphK1 using sphingosine as substrate in presence of [gamma-32P]ATP
Sphingosine kinase 1 [8] = molecular target: T1, Sphingosine kinase 1; assay: Inhibition of recombinant human SphK1 expressed in baculovirus infected sf9 cells using D-erythro-sphingosine as substrate in presence of [gamma-33P]ATP by scintillation counting method
Sphingosine kinase 2 [9] = molecular target: T3, Sphingosine kinase 2 (Mus musculus, UniProt Q9JIA7); assay: Inhibition of recombinant mouse SphK2 expressed in baculovirus infected sf9 cells using D-erythro-sphingosine as substrate in presence of [gamma-33P]ATP by scintillation counting method
T3 sequence (Q9JIA7 whole entry): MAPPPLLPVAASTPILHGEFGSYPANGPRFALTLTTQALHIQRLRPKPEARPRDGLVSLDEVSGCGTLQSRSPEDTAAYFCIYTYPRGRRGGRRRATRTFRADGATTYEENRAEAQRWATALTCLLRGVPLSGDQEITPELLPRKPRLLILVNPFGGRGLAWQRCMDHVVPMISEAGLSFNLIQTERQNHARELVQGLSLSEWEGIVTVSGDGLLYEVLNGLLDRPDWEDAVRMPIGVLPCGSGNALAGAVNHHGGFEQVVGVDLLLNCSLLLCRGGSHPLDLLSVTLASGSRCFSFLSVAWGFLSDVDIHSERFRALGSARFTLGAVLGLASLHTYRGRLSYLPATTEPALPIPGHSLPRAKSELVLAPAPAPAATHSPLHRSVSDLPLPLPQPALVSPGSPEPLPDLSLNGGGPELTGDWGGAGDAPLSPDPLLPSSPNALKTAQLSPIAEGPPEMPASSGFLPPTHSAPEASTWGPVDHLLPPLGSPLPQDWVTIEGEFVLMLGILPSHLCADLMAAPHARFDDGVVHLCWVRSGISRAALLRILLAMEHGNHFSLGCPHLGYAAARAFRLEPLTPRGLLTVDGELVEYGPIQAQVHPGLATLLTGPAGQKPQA

T1 sequence (Q9NYA1 whole entry): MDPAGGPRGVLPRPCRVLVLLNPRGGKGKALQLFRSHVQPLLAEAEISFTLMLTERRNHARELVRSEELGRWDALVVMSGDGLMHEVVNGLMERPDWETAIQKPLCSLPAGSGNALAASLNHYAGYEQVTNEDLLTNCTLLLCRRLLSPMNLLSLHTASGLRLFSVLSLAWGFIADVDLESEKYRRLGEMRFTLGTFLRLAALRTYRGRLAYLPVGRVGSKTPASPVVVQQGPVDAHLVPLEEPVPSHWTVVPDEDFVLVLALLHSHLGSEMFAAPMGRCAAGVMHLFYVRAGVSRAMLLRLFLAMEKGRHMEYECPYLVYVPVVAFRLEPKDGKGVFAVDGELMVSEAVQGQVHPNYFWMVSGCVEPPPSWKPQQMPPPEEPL

| IC50 (Sphingosine kinase 2 [3]) [µM] | IC50 (Sphingosine kinase 1 [4]) [µM] | SMILES | further results |
| --- | --- | --- | --- |
| 0.6 to 0.74 | 0.82 to 1.1 | CCCCCCCCCCCCCC[C@@H]1OC[C@@H](N)[C@@H]1O |  |
| 2.1 | 16 | CCCCCCCCc1cccc(CC[C@@H]2OC[C@@H](N)[C@@H]2O)c1 |  |
| 0.84 | 0.71 | CC(C)COCCCCCCCCCCC[C@@H]1OC[C@@H](N)[C@@H]1O |  |
| 0.78 | 0.38 | N[C@@H]1CO[C@@H](CCCCCCCCCCCOCC2CCCCC2)[C@H]1O |  |
| 2.2 | > 30 | CCCCCCCc1cccc(CC[C@@H]2OC[C@@H](N)[C@@H]2O)c1 |  |
| 1.9 | 1.1 | CCCCCCCCCCCCCC[C@@H]1OC[C@@H](NC(=N)N)[C@@H]1O |  |
| 0.67 | 0.42 | CCCCCCCCCCc1ccc(CC[C@@H]2OC[C@@H](N)[C@@H]2O)cc1 |  |
| > 30 | > 30 | CCCCCCCCCCCCCCc1ccc(CC[C@@H]2OC[C@@H](N)[C@@H]2O)cc1 |  |
| 1.3 | 2.8 | N[C@@H]1CO[C@@H](CCCCCCCCOCC2CCCCC2)[C@H]1O |  |
| > 30 | > 30 | CCCCCCCCc1ccccc1CC[C@@H]1OC[C@@H](N)[C@@H]1O |  |
| > 30 | 4 | CCCCCCCCCCCCCC[C@@H]1OC[C@@H](N)[C@@H]1OC |  |

Second part, the compound before the results:

| SMILES | IC50 (Sphingosine kinase 2 [3]) [µM] | IC50 (Sphingosine kinase 1 [4]) [µM] | further results |
| --- | --- | --- | --- |
| CC(=O)N(C1=C(Cl)C(=O)c2ccccc2C1=O)C1CCCCC1 |  |  | IC50 (Sphingosine kinase 1 [1]): 2 µM; IC50 (Sphingosine kinase 2 [2]): > 100 µM |
| CCCCCCCCc1ccc(CC[C@@](N)(CO)COC)cc1 |  |  | IC50 (Sphingosine kinase 2 [5]): 27 µM; IC50 (Sphingosine kinase 1 [6]): > 50 µM |
| CCCCOc1ccc(CC/C=C2\SC(=O)N(CCN)C2=O)cc1 |  |  | IC50 (Sphingosine kinase 1 [7]): > 10 µM |
| CCCCCCCCCCCCc1ccc(-c2noc(C3(C(=N)N)CC3)n2)cc1 |  |  | Ki (Sphingosine kinase 1 [8]): 0.04 µM; Ki (Sphingosine kinase 2 [9]): 14.1 µM |
| CCCCCCCCCCCCc1ccc(CC[C@@H]2OC[C@@H](N)[C@@H]2O)cc1 | 21 | 0.88 |  |
| CCCCCCc1ccc(CC[C@@H]2OC[C@@H](N)[C@@H]2O)cc1 | 8.3 | > 30 |  |
| N[C@@H]1CO[C@@H](CCCCCCCCCCOCC2CCCCC2)[C@H]1O | 0.24 | 0.22 |  |
| CCCCCCCCCOCCCC[C@@H]1OC[C@@H](N)[C@@H]1O | > 30 | > 30 |  |
| CCCCCCCCCCCCCC[C@@H]1OC[C@@H](NC(C)=O)[C@@H]1O | > 30 | > 30 |  |
| CCCCCCCCCc1cccc(CC[C@@H]2OC[C@@H](N)[C@@H]2O)c1 | 1.7 | 12 |  |
| CCCCCCCCCCCCCC[C@@H]1OC[C@@H](NC(C)=N)[C@@H]1O | 9.4 | 3.1 |  |
| CCCCCCCCc1ccc(CC[C@@H]2OC[C@@H](N)[C@@H]2O)cc1 | 0.56 | 1.4 |  |
| N[C@@H]1CO[C@@H](CCCCCCCCCOCC2CCCCC2)[C@H]1O | 0.46 | 0.67 |  |
| CCCCCCCOCCCCCC[C@@H]1OC[C@@H](N)[C@@H]1O | 3.9 | 9.6 |  |
| O=C(NCc1ccncc1)C12CC3CC(C1)CC(c1ccc(Cl)cc1)(C3)C2 [ABC-294640] |  |  | IC50 (Sphingosine kinase 1 [1]): > 100 µM; IC50 (Sphingosine kinase 2 [2]): 60 µM |
